Drawing on ChEMBL document CHEMBL2321841, “Structure-based drug design and potent anti-cancer activity of tricyclic 5:7:5-fused diimidazo[4,5-d:4',5'-f][1,3]diazepines” (Bioorg Med Chem, 2013), this text covers IC50 and inhibition of growth for 26 molecules.

The nature of assay [1]: Cytotoxicity against human H460 cells after 72 hrs by WST1 assay. Type of assay: functional, cell-based. As to conditions: NCI-H460, 72 h. The procedure, abridged: (§1)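 Cells were seeded the day before dosing at 0.5–1.7 × 10^3 cells/well in RPMI + 10% FBS. Compounds were dissolved in DMSO (stocks 100–200 mM) and tested at nine concentrations from 100 μM to 5 nM, in 4 replicates per dilution, with experiments repeated 1x or 2x. Exposure was 72 h at 37°C, 5% CO2, against a DMSO vehicle control. WST-1 was then added for 4 h and absorbance read at 450–690 nm.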
For orientation: Tetrazolium assays rely on reduction of a dye to a coloured formazan, in cell work by metabolically active cells.

For assay [2], the system named is OVCAR-3. Nature of the assay: Cytotoxicity against human OVCAR3 cells after 72 hrs by WST1 assay. Type of assay: functional, cell-based. As to conditions: OVCAR-3, 72 h. The procedure, abridged:
as §1

Assay [3] relates to PC-3. Nature of the assay: Cytotoxicity against human PC3 cells after 72 hrs by WST1 assay. It counts as functional, cell-based. To be noted: PC-3, 72 h. The gist of the method: as §1
Assay [4] deals with A549. The assay can be described thus: Cytotoxicity against human A549 cells after 72 hrs by WST1 assay. It counts as functional, cell-based. To be noted: A549, 72 h. The procedure, abridged:
as §1

The test system of assay [5] is MCF7. Nature of the assay: Cytotoxicity against human MCF7 cells after 72 hrs by WST1 assay. Type of assay: functional, cell-based. To be noted: MCF7, 72 h. The procedure, abridged:
as §1

Assay [6] deals with MDA-MB-231. The assay can be described thus: Cytotoxicity against human MDA-MB-231 cells after 72 hrs by WST1 assay. Type of assay: functional, cell-based. To be noted: MDA-MB-231, 72 h. The gist of the method:
as §1

The test system of assay [7] is A549. The assay can be described thus: Growth inhibition of human A549 cells at 100 uM after 72 hrs by WST1 assay. It counts as functional. To be noted: A549, 72 h, read-out: GI. The procedure, abridged:
(§2)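 The highest concentration, 100 μM, comes from a nine-point series (100 μM to 5 nM) of DMSO-dissolved compound. Cells were seeded the day before at 0.5–1.7 × 10^3 cells/well in RPMI + 10% FBS, with 4 replicates per dilution. Exposure was 72 h at 37°C, 5% CO2, against a DMSO vehicle control. WST-1 was added for 4 h and absorbance read at 450–690 nm. Growth inhibition by ≤75% was scored as not effective.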

Assay [8] can be described thus: Growth inhibition of human H460 cells at 100 uM after 72 hrs by WST1 assay. As to conditions: NCI-H460, 72 h, read-out: GI. Type of assay: functional. The gist of the method: as §2
In assay [9] the test system is MCF7. Nature of the assay: Growth inhibition of human MCF7 cells at 100 uM after 72 hrs by WST1 assay. Type of assay: functional. As to conditions: MCF7, 72 h, read-out: GI. The gist of the method:
as §2

Assay [10] relates to MDA-MB-231. The assay can be described thus: Growth inhibition of human MDA-MB-231 cells at 100 uM after 72 hrs by WST1 assay. Type of assay: functional. As to conditions: MDA-MB-231, 72 h, read-out: GI. The gist of the method:
as §2

Assay [11] concerns OVCAR-3. Nature of the assay: Growth inhibition of human OVCAR3 cells at 100 uM after 72 hrs by WST1 assay. It counts as functional. As to conditions: OVCAR-3, 72 h, read-out: GI. The gist of the method: as §2
The test system of assay [12] is PC-3. Nature of the assay: Growth inhibition of human PC3 cells at 100 uM after 72 hrs by WST1 assay. Type of assay: functional. As to conditions: PC-3, 72 h, read-out: GI. The procedure, abridged:
as §2

The IC50 is the midpoint of a concentration-inhibition curve. High values mean weaker potency, low ones greater potency. In the case of `COc1ccc(Cn2cnc3c4nc(=O)n(Cc5cccc(OC)c5)c-4ncnc32)cc1`, the results for the IC50 (in assay [1]; in the assay with OVCAR-3 [2]; in the assay with PC-3 [3]) were 1.55 µM, 2.5 µM and 5.15 µM, respectively.
As for `COc1ccc(Cn2c3ncnc4c(ncn4Cc4ccc(OC)cc4)c-3nc2=O)cc1`, the IC50 worked out at 2.56 µM with A549 [4], 2.87 µM in assay [1], 7.59 µM in the assay with MCF7 [5] and 4.9 µM in the assay on PC-3 [3].
`COc1ccc(Cn2cnc3c4nc(=O)n(Cc5ccc(F)cc5)c-4ncnc32)cc1`: the IC50 stood at 1.65 µM in the assay with A549 [4] and 4.05 µM in the assay with MCF7 [5].
Turning to `COc1ccc(Cn2cnc3c4nc(=O)n(Cc5ccc(O)cc5)c-4ncnc32)cc1`, the IC50 was determined as 4.21 µM in the assay on A549 [4]; 4.68 µM in [1]; 6.58 µM in the assay on MCF7 [5]; 3.15 µM with MDA-MB-231 [6]; 4.36 µM in the assay on OVCAR-3 [2]; 5.12 µM with PC-3 [3].
As to `COCCOc1ccc(Cn2c3ncnc4c(ncn4Cc4ccc(OC)cc4)c-3nc2=O)cc1`, the IC50 is 4.89 µM in the assay on A549 [4]; 5.14 µM in assay [1]; 14.8 µM in the assay with MCF7 [5]; 5.61 µM in the assay with MDA-MB-231 [6]; 5.45 µM in the assay with OVCAR-3 [2]; 6.7 µM with PC-3 [3].
`COc1ccc(Cn2cnc3c4nc(=O)n(Cc5ccc(OCCO)cc5)c-4ncnc32)cc1`: the IC50 in the assay with A549 [4] came to 12.3 µM; in assay [1], 10.9 µM; in the assay with MCF7 [5] it was 27.2 µM; with MDA-MB-231 [6], 10.6 µM; with OVCAR-3 [2] it was 13.2 µM; in the assay on PC-3 [3] it was 19.7 µM.
Take `COc1ccc(Cn2cnc3c4nc(=O)n(Cc5cccnc5)c-4ncnc32)cc1`: the IC50 in the assay on A549 [4] came out at 8.05 µM; in assay [1], 8.3 µM; in the assay with MCF7 [5] it was 19.8 µM; in the assay on MDA-MB-231 [6], 8.68 µM; in the assay with OVCAR-3 [2], 9.89 µM; in the assay on PC-3 [3], 26.9 µM.
Turning to `COc1ccc(Cn2cnc3c4nc(=O)n(Cc5ccc(N(C)C)cc5)c-4ncnc32)cc1`, the IC50 was 8.81 µM in the assay on A549 [4]; 8.44 µM in assay [1]; 15.1 µM with MCF7 [5]; 8.82 µM with MDA-MB-231 [6]; 9.43 µM in the assay on OVCAR-3 [2]; 202 µM in the assay on PC-3 [3].
Regarding `COc1ccc(Cn2cnc3c4nc(=O)n(CCN5CCCCC5)c-4ncnc32)cc1`, the inhibition of growth at 100 µM (with A549 [7]; in assay [8]; with MCF7 [9]; in the assay with MDA-MB-231 [10]; in the assay with OVCAR-3 [11]; in the assay with PC-3 [12]) was at most 75% in each case.
`COc1ccc(Cn2cnc3c4nc(=O)n(CCN5CCOCC5)c-4ncnc32)cc1`: the inhibition of growth at 100 µM (in the assay on A549 [7]; in [8]; with MCF7 [9]; with MDA-MB-231 [10]; in the assay with OVCAR-3 [11]; in the assay on PC-3 [12]) was at most 75% throughout.
Take `COc1ccc(Cn2c3ncnc4c(ncn4Cc4ccc(F)cc4)c-3nc2=O)cc1`: the IC50 turned out to be 4.4 µM in the assay on A549 [4]; 5.06 µM in assay [1]; 5.87 µM in the assay on MCF7 [5]; 5.33 µM in the assay on MDA-MB-231 [6]; 7.67 µM in the assay with PC-3 [3]. The inhibition of growth at 100 µM in the assay on OVCAR-3 [11] was at most 75%.
Take `COc1ccc(Cn2cnc3c4nc(=O)n(-c5ccccc5)c-4ncnc32)cc1`: the inhibition of growth at 100 µM (with A549 [7]; in assay [8]; with MCF7 [9]; with MDA-MB-231 [10]; in the assay with OVCAR-3 [11]; in the assay with PC-3 [12]) was at most 75% each time.
Regarding `COc1ccc(Cn2cnc3c4nc(=O)n(-c5ccc(OC)cc5)c-4ncnc32)cc1`, the inhibition of growth at 100 µM (with A549 [7]; in [8]; with MCF7 [9]; in the assay on MDA-MB-231 [10]; with OVCAR-3 [11]; with PC-3 [12]) was at most 75% in each case.
Consider `COc1ccc(CCn2c3ncnc4c(ncn4Cc4ccc(OC)cc4)c-3nc2=O)cc1`, for which the inhibition of growth at 100 µM (in the assay on A549 [7]; in assay [8]; in the assay on MCF7 [9]; with MDA-MB-231 [10]; with OVCAR-3 [11]; in the assay on PC-3 [12]) was at most 75% each time.
Regarding `CCn1c2ncnc3c(ncn3Cc3ccc(OC)cc3)c-2nc1=O`, the inhibition of growth at 100 µM (in the assay with A549 [7]; in assay [8]; in the assay on MCF7 [9]; in the assay on MDA-MB-231 [10]; in the assay on OVCAR-3 [11]; in the assay with PC-3 [12]) was at most 75% each time.
For `CCOC(=O)Cn1c2ncnc3c(ncn3Cc3ccc(OC)cc3)c-2nc1=O`, the values for the IC50 (in the assay on A549 [4]; in assay [1]; in the assay on MDA-MB-231 [6]) were 33.5 µM, 34.5 µM and 37 µM, respectively. Also, the inhibition of growth at 100 µM in the assay on MCF7 [9], in the assay with OVCAR-3 [11] and with PC-3 [12] was at most 75% in each case.
Take `COc1ccc(Cn2cnc3c4nc(=O)n(CCCl)c-4ncnc32)cc1`: the values for the IC50 (in the assay with A549 [4]; in assay [1]; in the assay on PC-3 [3]) were 8.63 µM, 7.9 µM and 9.33 µM, respectively. Further, the inhibition of growth at 100 µM with MCF7 [9], in the assay on MDA-MB-231 [10] and in the assay on OVCAR-3 [11] was at most 75% in each case.
`COc1ccc(Cn2cnc3c4nc(=O)n(Cc5ccccc5OC)c-4ncnc32)cc1`: the inhibition of growth at 100 µM (with A549 [7]; in [8]; in the assay with MCF7 [9]; with MDA-MB-231 [10]; in the assay with OVCAR-3 [11]; with PC-3 [12]) was at most 75% each time.
Consider `COc1ccc(Cn2c3nc(C)nc4c(ncn4Cc4ccc(OC)cc4)c-3nc2=O)cc1`, for which the inhibition of growth at 100 µM (with A549 [7]; in [8]; with MCF7 [9]; with MDA-MB-231 [10]; with OVCAR-3 [11]; in the assay on PC-3 [12]) was at most 75% in each case.
As for `CCc1nc2n(Cc3ccc(OC)cc3)c(=O)nc-2c2ncn(Cc3ccc(OC)cc3)c2n1`, the inhibition of growth at 100 µM (in the assay on A549 [7]; in assay [8]; in the assay with MCF7 [9]; in the assay on MDA-MB-231 [10]; with OVCAR-3 [11]; with PC-3 [12]) was at most 75% throughout.
Take `COc1ccc(Cn2c3nc(-c4ccccc4)nc4c(ncn4Cc4ccc(OC)cc4)c-3nc2=O)cc1`: the inhibition of growth at 100 µM (with A549 [7]; in assay [8]; in the assay with MCF7 [9]; in the assay with MDA-MB-231 [10]; with OVCAR-3 [11]; in the assay on PC-3 [12]) was at most 75% in each case.
`COc1ccc(Cn2c3nc(-c4ccc(C)cc4)nc4c(ncn4Cc4ccc(OC)cc4)c-3nc2=O)cc1`: the inhibition of growth at 100 µM (in the assay with A549 [7]; in assay [8]; in the assay with MCF7 [9]; in the assay with MDA-MB-231 [10]; in the assay with OVCAR-3 [11]; in the assay with PC-3 [12]) was at most 75% in each case.
Consider `COc1ccc(Cn2c3nc(CCC(=O)O)nc4c(ncn4Cc4ccc(OC)cc4)c-3nc2=O)cc1`, for which the inhibition of growth at 100 µM (in the assay on A549 [7]; in [8]; in the assay on MCF7 [9]; with MDA-MB-231 [10]; with OVCAR-3 [11]; in the assay on PC-3 [12]) was at most 75% each time.
In the case of `COc1ccc(Cn2c3nc(CCCC(=O)O)nc4c(ncn4Cc4ccc(OC)cc4)c-3nc2=O)cc1`, the inhibition of growth at 100 µM (in the assay with A549 [7]; in [8]; in the assay on MCF7 [9]; in the assay on MDA-MB-231 [10]; in the assay on OVCAR-3 [11]; in the assay on PC-3 [12]) was at most 75% in each case.
Consider `COc1ccc(Cn2c3ncnc4c(ncn4Cc4ccccc4)c-3nc2=O)cc1`, for which the inhibition of growth at 100 µM (in the assay with A549 [7]; in [8]; in the assay with MCF7 [9]; with MDA-MB-231 [10]; with OVCAR-3 [11]; in the assay on PC-3 [12]) was at most 75% in each case.
For the molecule `CCn1cnc2c3nc(=O)n(Cc4ccc(OC)cc4)c-3ncnc21`, the inhibition of growth at 100 µM (in the assay on A549 [7]; in [8]; in the assay with MCF7 [9]; in the assay on MDA-MB-231 [10]; in the assay with OVCAR-3 [11]; in the assay with PC-3 [12]) was at most 75% each time.
